Reference: PMC6490184 (ACS infectious diseases, 2019)
Entries after “also recorded” stand apart in the source; their conditions may differ. Where a name gives a salt, the structure may show the parent alone. Read-outs that look alike come from different tables or passages of the source.

Experiments:
[1] = Non-enzymatic stability on storage and in solution; format: physicochemical; conditions: extended solution times (overnight), LCMS
[2] = test system: tetracycline destructase enzymes Tet(50), Tet(X), and Tet(X)_3; format: biochemical
How it was run: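 Enzymes expressed from pET28b(+) in E. coli BL21-Star (DE3) and Ni-NTA purified. Reactions in 100 mM TAPS pH 8.5 held 504 μM NADPH, 5.04 mM MgCl2, 25.3 μM tetracycline substrate, 0.4 μM enzyme and graded inhibitor, in triplicate. Absorbance at 380 or 400 nm was followed for 4 min. Initial velocities were plotted against log[inhibitor] and fitted by nonlinear regression for IC50. Controls: no-enzyme, no-inhibitor, no-substrate.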

[3] = test system: E. coli expressing tetracycline destructase enzymes; experiment: Checkerboard whole cell inhibition assay; format: cell-based; conditions: co-administered with tetracycline antibiotics
Tet(50) [4] = target: T1, Tet(50) (Unknown prokaryotic organism, UniProt A0A059WYP6); experiment: In vitro inhibition of Tet; format: biochemical; conditions: degradation of tetracycline antibiotics by soil-derived Tet(50)
How it was run: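 Ni-NTA-purified enzyme, dialysed into 50 mM K2HPO4 pH 8.0, 150 mM NaCl, 1 mM DTT. A380 or A400 followed continuously for 4 min. No-enzyme control was set to 1 × 10^15 inhibitor, no-inhibitor control to 1 × 10^−15. No-substrate controls were also run.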

Tet(X) [5] = target: T2, Tet(X) (Bacteroides thetaiotaomicron, UniProt Q93L51); experiment: In vitro inhibition of Tet; format: biochemical
Tet(50) [6] = target: T1, Tet(50); experiment: Exposure of aDem to Tet; format: biochemical; conditions: Tet(50) with NADPH, no tetracycline, LCMS
[7] = test system: E. coli expressing Tet(X); experiment: Whole cell resistance of E. coli expressing Tet; format: cell-based
Tet(X) [8] = target: T2, Tet(X); experiment: Tet; format: biochemical; conditions: decrease in 440 nm absorption band and extracted mass (LCMS)
[9] = apparent IC50, Tet(X)-mediated degradation of tigecycline

| Compound | non-enzymatic degradation in solution [1] | in vitro destructase inhibitory activity [2] | whole cell inhibition / rescue of tetracycline activity [3] | IC50 (Tet(X) [5]; [9]) | other results |
| --- | --- | --- | --- | --- | --- |
| Cc1c2c(c(O)c3c(O)c(Br)ccc13)C(=O)[C@]1(O)C(=O)C(C(N)=O)=C(O)[C@@H](N(C)C)[C@@H]1C2.Cl [9-Br-aTc, (4S,4aS,12aS)-9-bromo-4-(dimethylamino)-3,10,11,12a-tetrahydroxy-6-methyl-1,12-dioxo-1,4,4a,5,12,12a-hexahydrotetracene-2-carboxamide hydrochloride] | some non-enzymatic degradation | potent in vitro destructase inhibitory activity | limited activity | – | – |
| CN(C)[C@@H]1C(O)=C(C(N)=O)C(=O)[C@@]2(O)C(=O)c3c(cc4c(Cl)ccc(O)c4c3O)C[C@@H]12.Cl [aDem, (4S,4aS,12aS)-7-chloro-4-(dimethylamino)-3,10,11,12a-tetrahydroxy-1,12-dioxo-1,4,4a,5,12,12a-hexahydrotetracene-2-carboxamide hydrochloride] | – | – | rescues tetracycline activity | 400 to 1500 nM | in vitro inhibitory activity against enzymatic degradation by Tet(50) (Tet(50) [4]): performed poorly; in vitro inhibitory activity against enzymatic degradation by Tet(50) (Tet(50) [4]; listed as 7): poor in vitro inhibitory activity; IC50 (Tet(X) [5]; apparent IC50, Tet(X)-mediated degradation of tetracycline antibiotics (tetracycline, demeclocycline)): 1000 to 4000 nM; decrease in extracted mass over time (Tet(50) [6]): no measurable decrease |
| CN(C)c1cc(NC(=O)CNC(C)(C)C)c(O)c2c1C[C@H]1C[C@H]3[C@H](N(C)C)C(O)=C(C(N)=O)C(=O)[C@@]3(O)C(O)=C1C2=O [tigecycline] | – | – | – | – | resistance, increase over empty vector controls [7]: 2 fold |
| Cc1c2c(c(O)c3c(O)cccc13)C(=O)[C@]1(O)C(=O)C(C(N)=O)=C(O)[C@@H](N(C)C)[C@@H]1C2 [aTc, anhydrotetracycline, reference compound] | – | – | performs well | – | enzymatic degradation by Tet(X) (Tet(X) [8]): substrate for Tet(X); inhibition model ([2]; Lineweaver-Burk plots, degradation of tetracycline): mixed competitive/non-competitive inhibition model; IC50 (Tet(X) [5]): 400 to 1500 nM |
| Cc1c2c(c(O)c3c(O)ccc(I)c13)C(=O)[C@]1(O)C(=O)C(C(N)=O)=C(O)[C@@H](N(C)C)[C@@H]1C2.Cl [7-I-aTc, (4S,4aS,12aS)-4-(dimethylamino)-3,10,11,12a-tetrahydroxy-7-iodo-6-methyl-1,12-dioxo-1,4,4a,5,12,12a-hexahydrotetracene-2-carboxamide hydrochloride] | non-enzymatic degradation of 7-I-aTc in solution was observed; also recorded: some non-enzymatic degradation | potent in vitro destructase inhibitory activity | limited activity; also recorded: no inhibitory activity | – | – |
| Cc1c2c(c(O)c3c(O)ccc(Cl)c13)C(=O)[C@]1(O)C(=O)C(C(N)=O)=C(O)[C@@H](N(C)C)[C@@H]1C2 [aCTc, (4S,4aS,12aS)-7-chloro-4-(dimethylamino)-3,10,11,12a-tetrahydroxy-6-methyl-1,12-dioxo-1,4,4a,5,12,12a-hexahydrotetracene-2-carboxamide hydrochloride] | – | – | – | 400 to 1500 nM | – |
